Calls of active or inactive are those of the source. The calls are words filed in the database; no cut-off is given here.

One data set has as its system HL-60. The experiment in a line: Cytotoxicity against human HL60 cells assessed as cell growth inhibition after 48 hrs by MTT assay. The following applies: HL-60, 48 h. The data set is classed as functional, cell-based. The gist of the method: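 Suspension cells seeded at 5000/well (HL-60 in IMDM, K562 in RPMI, both with 10% FBS) and treated. MTT then added for 4 h at 37 °C; plates centrifuged at 3000 rpm for 30 min, medium removed, DMSO added, OD570 read. IC50 taken as concentration giving 50% growth inhibition; triplicate.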

Another data set has as its system ECa-109 cell line. The experiment in a line: Cytotoxicity against human ECA109 cells assessed as cell growth inhibition after 48 hrs by MTT assay. The data set is classed as functional, cell-based. The following applies: ECa-109, 48 h. A digest of the protocol:
(§1)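 Adherent cells seeded at 5000/well, left 16−24 h, then exposed 48 h at 37 °C, 5% CO2 in RPMI with 10% FBS. Medium refreshed, MTT added for 4 h at 37 °C, medium removed, formazan dissolved in DMSO, OD570 read. IC50 taken as concentration inhibiting growth by 50%; triplicate.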
Background: Tetrazolium dyes change colour on reduction, which living cells bring about.

Another data set relates to A549. The experiment in a line: Cytotoxicity against human A549 cells assessed as cell growth inhibition after 48 hrs by MTT assay. The following applies: A549, 48 h. In kind it is functional, cell-based. A digest of the protocol:
as §1

For another data set, the system named is HepG2. The experiment in a line: Cytotoxicity against human HepG2 cells assessed as cell growth inhibition after 48 hrs by MTT assay. The data set is classed as functional, cell-based. Conditions: HepG2, 48 h. A digest of the protocol: as §1
The test system of the next data set is L02. The experiment in a line: Cytotoxicity against human HL-7702 cells assessed as cell growth inhibition after 48 hrs by MTT assay. The following applies: L02, 48 h. The data set is classed as cell-based. The gist of the method: as §1
Data set [1] is described as follows: Drug uptake in mitochondria of human K562 cells at 10 uM after 4 hrs by RP-HPLC analysis relative to betulin. In kind it is ADME. A digest of the protocol: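 K562 exposed to 10 μM compound or betulin for 4 h, washed, mitochondria isolated by kit, pellet extracted twice with dichloromethane/methanol (2:1). Residue assayed by RP-HPLC on C18: betulin in 100% acetonitrile, detection 220 nm; conjugate in 80% acetonitrile with 0.1% formic acid, detection 267 nm. Amounts normalised to protein; n = 3.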

Data set [2] has as its system K562. The experiment in a line: Induction of apoptosis in human K562 cells assessed as late apoptotic cells at 0.4 uM after 48 hrs by Annexin V-FITC/propidium iodide-staining based flow cytometric analysis (reference value: 2.25 to 2.67%). In kind it is functional. A digest of the protocol: (§2)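 K562 seeded at 4 × 10^5 cells/well, 12 h, then exposed 48 h. Cells washed in ice-cold PBS, suspended in binding buffer, stained with annexin V-FITC and PI for 15 min at room temperature in the dark, and read by flow cytometry within 1 h. Cells counted as early/late apoptotic as % of total; n = 3.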
(Flow cytometry measures light scatter and fluorescence of single cells or particles in a stream.)

For data set [3], the system named is K562. Nature of the data set: Induction of apoptosis in human K562 cells assessed as necrotic cells at 0.4 uM after 48 hrs by Annexin V-FITC/propidium iodide-staining based flow cytometric analysis (reference value: 0.13 to 0.27%). The data set is classed as functional. The gist of the method:
as §2

Data set [4] deals with K562. The experiment in a line: Induction of apoptosis in human K562 cells assessed as viable cells at 0.8 uM after 48 hrs by Annexin V-FITC/propidium iodide-staining based flow cytometric analysis (reference value: 95.75 to 96.56%). The data set is classed as functional. The following applies: K562, 48 h, read-out: Activity. The gist of the method:
as §2

In data set [5] the test system is K562. Nature of the data set: Induction of apoptosis in human K562 cells assessed as early apoptotic cells at 0.8 uM after 48 hrs by Annexin V-FITC/propidium iodide-staining based flow cytometric analysis (reference value: 0.92 to 1.45%). The data set is classed as functional. A digest of the protocol: as §2
Data set [6] has as its system K562. The experiment in a line: Induction of apoptosis in human K562 cells assessed as late apoptotic cells at 0.8 uM after 48 hrs by Annexin V-FITC/propidium iodide-staining based flow cytometric analysis (reference value: 2.25 to 2.67%). The data set is classed as functional. The gist of the method:
as §2

Data set [7] concerns K562. The experiment in a line: Induction of apoptosis in human K562 cells assessed as necrotic cells at 0.8 uM after 48 hrs by Annexin V-FITC/propidium iodide-staining based flow cytometric analysis (reference value: 0.13 to 0.27%). The data set is classed as functional. A digest of the protocol:
as §2

The test system of data set [8] is K562. Nature of the data set: Induction of apoptosis in human K562 cells assessed as viable cells at 1.2 uM after 48 hrs by Annexin V-FITC/propidium iodide-staining based flow cytometric analysis (reference value: 95.75 to 96.56%). The following applies: K562, 48 h, read-out: Activity. In kind it is functional. The gist of the method:
as §2

Data set [9] has as its system K562. The experiment in a line: Induction of apoptosis in human K562 cells assessed as early apoptotic cells at 1.2 uM after 48 hrs by Annexin V-FITC/propidium iodide-staining based flow cytometric analysis (reference value: 0.92 to 1.45%). The data set is classed as functional. A digest of the protocol:
as §2

Data set [10] concerns K562. The experiment in a line: Induction of apoptosis in human K562 cells assessed as late apoptotic cells at 1.2 uM after 48 hrs by Annexin V-FITC/propidium iodide-staining based flow cytometric analysis (reference value: 2.25 to 2.67%). In kind it is functional. The gist of the method:
as §2

In data set [11] the test system is K562. The experiment in a line: Induction of ROS generation in human K562 cells at 0.5 uM after 48 hrs by DCFH-DA probe based flow cytometric analysis relative to control. The data set is classed as functional. A digest of the protocol: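 K562 seeded at 4 × 10^5 cells/well, 12 h, then treated 48 h. Washed cells loaded with DCFH-DA in FBS-free medium at 37 °C for 30 min, rinsed, read by flow cytometry. ROSup was the positive control; mean ± SD, n = 3.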

The subject of data set [12] is K562. The experiment in a line: Decrease in mitochondrial membrane potential in human K562 cells at 1 to 2 uM after 48 hrs by JC-1 staining based fluorescence microscopic analysis. In kind it is functional, cell-based. The gist of the method:
(§3)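 K562 seeded at 4 × 10^5 cells/well, after 12 h treated 48 h. Cells washed in ice-cold PBS, loaded with JC-1 ([…]) at 37 °C for 15 min, rinsed, and analysed by flow cytometry (% cells with red aggregates) and fluorescence microscopy (red aggregates vs green monomers).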

The subject of data set [13] is K562. Nature of the data set: Induction of mitochondrial membrane depolarization in human K562 cells assessed as cells with mitochondrial membrane potential loss at 1 uM after 48 hrs by JC-1 staining based flow cytometric analysis (reference value: 1.89 to 2.23%). In kind it is functional.
The test system of data set [14] is K562. Nature of the data set: Induction of mitochondrial membrane depolarization in human K562 cells assessed as cells with intact mitochondrial membrane potential at 2 uM after 48 hrs by JC-1 staining based flow cytometric analysis (reference value: 97.63 to 97.67%). In kind it is functional. A digest of the protocol:
as §3

Data set [15] has as its system K562. Nature of the data set: Induction of mitochondrial membrane depolarization in human K562 cells assessed as cells with mitochondrial membrane potential loss at 2 uM after 48 hrs by JC-1 staining based flow cytometric analysis (reference value: 1.89 to 2.23%). In kind it is functional.
The subject of data set [16] is K562. The experiment in a line: Induction of mitochondrial membrane depolarization in human K562 cells assessed as cells with mitochondrial membrane potential loss at 4 uM after 48 hrs by JC-1 staining based flow cytometric analysis (reference value: 1.89 to 2.23%). The data set is classed as functional.
Data set [17] has as its system K562. Nature of the data set: Induction of apoptosis in human K562 cells assessed as caspase-9 activation at 4 uM after 48 hrs by Western blot analysis relative to control. In kind it is functional. The gist of the method: (§4)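 K562 treated 48 h, then lysed on ice for 30 min; cytosolic and mitochondrial fractions isolated by kit where needed, protein measured by BCA. 60 μg/lane run on SDS-PAGE, transferred to PVDF, blocked in 5% milk/TBST for 4 h. Probed for cytochrome c, caspase-9, caspase-3 (total/cleaved), PARP; alkaline phosphatase secondary.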
In general terms: Immunoblotting shows a protein as a band on a membrane.

Data set [18] has as its system K562. Nature of the data set: Induction of apoptosis in human K562 cells assessed as increase in cytosolic cytochrome c level up to 4 uM after 48 hrs by Western blot analysis. In kind it is functional, cell-based. The gist of the method: as §4
The test system of data set [19] is K562. The experiment in a line: Induction of apoptosis in human K562 cells after 48 hrs by Annexin V-FITC/propidium iodide-staining based flow cytometric analysis. The data set is classed as functional, cell-based. A digest of the protocol:
as §2

For the compound `C=C(C)[C@@H]1CC[C@]2(COC(=O)CCCC[P+](c3ccccc3)(c3ccccc3)c3ccccc3)CC[C@]3(C)[C@H](CC[C@@H]4[C@@]5(C)CC[C@H](O)C(C)(C)[C@@H]5CC[C@]43C)[C@@H]12.[Br-]`, the IC50 with HL-60 was 600 nM; in the data set with ECa-109 cell line, 780 nM; in the data set on A549 it was 610 nM; with HepG2, 1090 nM; with L02, 6620 nM. For the same compound, the “fold change (FC)” value amounted to 3.4 in data set [1] and 1.5 in the data set on K562 [17]. In addition, the Activity with K562 [2] amounted to 4.67%; in the data set with K562 [3], 0.53%; in the data set on K562 [5], 12.51%; with K562 [6], 20.57%; in the data set on K562 [7], 3.7%; with K562 [9], 12.03%. Besides, the Activity worked out at 38.25% in the data set with K562 [10]; 50% in the data set with K562 [11]; 6.47% with K562 [13]; 82.54% with K562 [14]; 17.08% in the data set with K562 [15]; 61.4% in the data set on K562 [16]. Also, the Activity entry with K562 [19] was “Dose-dependent effect”. In addition, the viability at 0.8 µM with K562 [4] was found to be 63.2%. The viability at 1.2 µM in the data set with K562 [8] turned out to be 45.3%. In addition, the result with K562 [12] and in the data set on K562 [18] was Active.

For orientation: IC50 means the concentration at which inhibition is half-maximal.

Source of the values: ChEMBL document CHEMBL4011654, “Mitochondria-Targeted Lupane Triterpenoid Derivatives and Their Selective Apoptosis-Inducing Anticancer Mechanisms” (J Med Chem, 2017).
